≈ marks a conversion by molar mass, not a printed value. Each block holds one molecule with its values, some of them ahead of it.
Experiments:
[1] = Clearance in rat at 1 mg/kg, iv; assay type: ADME, organism-based; conditions: in vivo
In short: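 Rat dosed intravenously at 1 mg/kg.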

[2] = Oral bioavailability in rat at 5 mg/kg; assay type: ADME, organism-based; conditions: in vivo
[3] = biological target: T1, Prostaglandin E2 receptor EP4 subtype (Homo sapiens, UniProt P35408); experiment: Antagonist activity at EP4 receptor in human whole blood assessed as reversal of inhibition of PGE2 mediated LPS-induced TNF alpha production pretreated for 30 mins using 3,3',5,5' tetramethylbiphenyl-4,4'-diamine substrate measured after 20 to 24 hrs by immunoassay; assay type: tissue-based
T1 sequence (P35408 whole entry): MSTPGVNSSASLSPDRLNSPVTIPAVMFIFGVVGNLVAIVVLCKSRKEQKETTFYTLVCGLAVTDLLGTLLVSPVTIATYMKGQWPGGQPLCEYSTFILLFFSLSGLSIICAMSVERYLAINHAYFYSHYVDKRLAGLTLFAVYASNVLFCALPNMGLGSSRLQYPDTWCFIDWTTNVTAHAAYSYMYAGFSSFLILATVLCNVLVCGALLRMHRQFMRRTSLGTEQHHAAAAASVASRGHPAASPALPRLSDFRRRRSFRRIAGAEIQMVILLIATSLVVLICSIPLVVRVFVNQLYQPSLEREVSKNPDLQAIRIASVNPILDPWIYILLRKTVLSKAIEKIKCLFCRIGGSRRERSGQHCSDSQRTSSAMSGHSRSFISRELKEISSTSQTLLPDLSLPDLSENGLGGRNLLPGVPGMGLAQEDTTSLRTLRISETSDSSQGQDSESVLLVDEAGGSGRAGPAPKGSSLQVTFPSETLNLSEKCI
In short: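 Pooled heparinized blood from volunteer donors (no NSAIDs or celecoxib for 48 h, no glucocorticoids for 2 weeks). Compounds added in triplicate as 7-point curves from DMSO stocks at 100× final, preincubated 30 min at 37 °C under 5% CO2. Stimulated with LPS ± PGE2 (final 10 nM), incubated 20–24 h, plasma TNFα read by ELISA at A450–A650. IC50 from sigmoidal fit, reported as geometric mean ± SD.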

[4] = Cmax in rat at 5 mg/kg, po; assay type: ADME, organism-based; design: dose 5 mg/kg, route oral; conditions: in vivo
[5] = biological target: T1, Prostaglandin E2 receptor EP4 subtype; experiment: Antagonist activity at human EP4 receptor
[6] = Ratio of Cmax in rat to IC50 for EP4 in human whole blood
[7] = biological target: T1, Prostaglandin E2 receptor EP4 subtype; experiment: Antagonist activity at human EP4 receptor in HEK293 cells assessed as inhibition of PGE2-induced cAMP accumulation; assay type: functional, cell-based
In short: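 HEK293 cells; functional readout was inhibition of PGE2-induced cAMP accumulation. IC50 reported ± SEM, with number of experiments.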

[8] = Drug metabolism in rat hepatic microsomes incubated for 30 mins in presence of NADPH; assay type: ADME, Microsome; conditions: liver microsomes, read-out: Drug metabolism
In short: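 Compound incubated 30 min with rat liver microsomes and NADPH; percent metabolized reported.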

[9] = Tmax in rat at 5 mg/kg, po; assay type: ADME, organism-based; conditions: in vivo
[10] = biological target: T1, Prostaglandin E2 receptor EP4 subtype; experiment: Potency index, ratio of IC50 for CJ-023423 to IC50 for test compound against EP4 receptor in human whole blood; assay type: tissue-based
[11] = Aqueous solubility of the compound at pH 6; assay type: physicochemical; conditions: aqueous medium
[12] = Drug metabolism in human hepatic microsomes; assay type: ADME, Microsome; conditions: liver microsomes, read-out: Drug metabolism
[13] = Drug metabolism in rat hepatic microsomes; assay type: ADME, Microsome; conditions: liver microsomes, read-out: Drug metabolism
Cytochrome P450 2B6 = biological target: T2, Cytochrome P450 2B6 (Homo sapiens, UniProt P20813); experiment: Inhibition of CYP2B6 (unknown origin); assay type: ADME
T2 sequence (P20813 whole entry): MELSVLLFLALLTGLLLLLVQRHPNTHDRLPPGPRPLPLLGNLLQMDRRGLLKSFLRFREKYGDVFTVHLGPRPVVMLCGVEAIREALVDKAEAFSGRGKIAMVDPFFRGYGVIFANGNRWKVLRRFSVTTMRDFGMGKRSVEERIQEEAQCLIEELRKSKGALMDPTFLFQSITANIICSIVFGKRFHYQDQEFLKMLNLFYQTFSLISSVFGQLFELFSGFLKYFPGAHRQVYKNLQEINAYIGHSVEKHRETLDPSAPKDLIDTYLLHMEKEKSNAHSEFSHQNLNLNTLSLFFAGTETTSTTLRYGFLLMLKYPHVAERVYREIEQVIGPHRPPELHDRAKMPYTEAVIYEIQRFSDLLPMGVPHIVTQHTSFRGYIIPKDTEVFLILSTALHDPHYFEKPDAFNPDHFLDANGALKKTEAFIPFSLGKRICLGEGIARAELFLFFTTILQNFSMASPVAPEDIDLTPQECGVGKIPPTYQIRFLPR

[14] = biological target: Prostaglandin E2 receptor EP2 subtype (Homo sapiens, UniProt P43116); experiment: Antagonist activity at human EP2 receptor
Prostaglandin E2 receptor EP2 subtype, sequence (P43116 whole entry): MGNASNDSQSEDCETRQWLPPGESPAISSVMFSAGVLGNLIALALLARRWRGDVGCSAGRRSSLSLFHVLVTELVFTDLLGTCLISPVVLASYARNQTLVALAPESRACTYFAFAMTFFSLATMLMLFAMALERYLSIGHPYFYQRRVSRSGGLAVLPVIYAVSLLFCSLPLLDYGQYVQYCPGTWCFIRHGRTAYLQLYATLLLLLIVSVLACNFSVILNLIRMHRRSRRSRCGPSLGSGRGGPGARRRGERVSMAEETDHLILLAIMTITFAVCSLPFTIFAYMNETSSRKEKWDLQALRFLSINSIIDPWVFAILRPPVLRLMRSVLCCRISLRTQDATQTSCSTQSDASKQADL

Cytochrome P450 2D6 = Cytochrome P450 2D6 (Homo sapiens, UniProt P10635); experiment: Inhibition of CYP2D6 (unknown origin); assay type: ADME
Cytochrome P450 2D6, sequence (P10635 whole entry): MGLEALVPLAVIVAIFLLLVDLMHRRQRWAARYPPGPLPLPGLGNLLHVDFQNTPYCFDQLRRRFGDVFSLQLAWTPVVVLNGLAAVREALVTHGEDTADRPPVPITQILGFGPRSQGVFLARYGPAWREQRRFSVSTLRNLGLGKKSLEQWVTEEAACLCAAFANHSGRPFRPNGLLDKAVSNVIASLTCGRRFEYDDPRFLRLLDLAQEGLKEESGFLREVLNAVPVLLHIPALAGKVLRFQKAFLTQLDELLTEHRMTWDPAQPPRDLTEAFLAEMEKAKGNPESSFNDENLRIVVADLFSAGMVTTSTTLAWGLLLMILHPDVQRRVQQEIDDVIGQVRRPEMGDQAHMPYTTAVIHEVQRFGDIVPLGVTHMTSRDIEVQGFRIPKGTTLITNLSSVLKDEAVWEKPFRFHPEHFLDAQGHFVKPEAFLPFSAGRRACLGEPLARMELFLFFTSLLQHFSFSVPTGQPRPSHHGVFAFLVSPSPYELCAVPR

Cytochrome P450 2C19 = Cytochrome P450 2C19 (Homo sapiens, UniProt P33261); experiment: Inhibition of CYP2C19 (unknown origin); assay type: ADME
Cytochrome P450 2C19, sequence (P33261 whole entry): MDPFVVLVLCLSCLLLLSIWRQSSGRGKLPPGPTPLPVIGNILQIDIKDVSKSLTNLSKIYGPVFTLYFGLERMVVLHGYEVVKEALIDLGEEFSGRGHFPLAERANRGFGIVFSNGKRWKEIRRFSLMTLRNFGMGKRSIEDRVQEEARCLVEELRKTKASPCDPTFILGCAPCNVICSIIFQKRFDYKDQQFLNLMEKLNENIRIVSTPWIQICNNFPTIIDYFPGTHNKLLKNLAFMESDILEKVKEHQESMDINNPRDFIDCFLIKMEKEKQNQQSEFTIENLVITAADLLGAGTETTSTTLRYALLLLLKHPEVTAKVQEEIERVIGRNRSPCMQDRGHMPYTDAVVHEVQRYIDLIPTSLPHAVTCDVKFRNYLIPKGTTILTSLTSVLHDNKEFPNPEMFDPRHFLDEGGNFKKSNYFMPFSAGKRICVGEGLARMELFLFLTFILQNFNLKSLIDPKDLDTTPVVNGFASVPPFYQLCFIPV

Cytochrome P450 2C8 = biological target: T3, Cytochrome P450 2C8 (Homo sapiens, UniProt P10632); experiment: Inhibition of CYP2C8 (unknown origin); assay type: ADME
T3 sequence (P10632 whole entry): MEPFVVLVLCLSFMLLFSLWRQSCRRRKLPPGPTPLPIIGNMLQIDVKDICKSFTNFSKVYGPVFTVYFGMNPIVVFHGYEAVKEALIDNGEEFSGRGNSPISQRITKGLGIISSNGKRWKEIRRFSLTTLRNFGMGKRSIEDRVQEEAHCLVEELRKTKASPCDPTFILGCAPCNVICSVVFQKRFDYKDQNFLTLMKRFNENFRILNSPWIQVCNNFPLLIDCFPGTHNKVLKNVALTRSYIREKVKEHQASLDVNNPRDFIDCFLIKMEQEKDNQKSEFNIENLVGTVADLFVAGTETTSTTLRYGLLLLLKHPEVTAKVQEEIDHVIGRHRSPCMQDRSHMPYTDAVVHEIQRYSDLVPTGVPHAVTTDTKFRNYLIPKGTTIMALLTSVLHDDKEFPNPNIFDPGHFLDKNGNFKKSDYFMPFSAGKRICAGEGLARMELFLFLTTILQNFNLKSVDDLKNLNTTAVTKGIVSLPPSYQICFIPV

[15] = biological target: T4, Prostaglandin E2 receptor EP3 subtype (Homo sapiens, UniProt P43115); experiment: Antagonist activity at human EP3 receptor
T4 sequence (P43115 whole entry): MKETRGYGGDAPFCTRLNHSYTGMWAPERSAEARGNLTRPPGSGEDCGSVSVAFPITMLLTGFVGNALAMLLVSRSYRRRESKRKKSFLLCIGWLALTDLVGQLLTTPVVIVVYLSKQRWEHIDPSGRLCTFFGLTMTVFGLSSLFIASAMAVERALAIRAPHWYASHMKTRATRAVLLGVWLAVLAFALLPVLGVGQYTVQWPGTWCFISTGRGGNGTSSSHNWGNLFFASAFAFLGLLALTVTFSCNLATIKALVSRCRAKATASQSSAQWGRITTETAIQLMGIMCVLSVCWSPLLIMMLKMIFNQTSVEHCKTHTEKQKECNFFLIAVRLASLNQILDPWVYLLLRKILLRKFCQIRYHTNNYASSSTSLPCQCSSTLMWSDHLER

Cytochrome P450 2C9 = Cytochrome P450 2C9 (Homo sapiens, UniProt P11712); experiment: Inhibition of CYP2C9 (unknown origin); assay type: ADME
Cytochrome P450 2C9, sequence (P11712 whole entry): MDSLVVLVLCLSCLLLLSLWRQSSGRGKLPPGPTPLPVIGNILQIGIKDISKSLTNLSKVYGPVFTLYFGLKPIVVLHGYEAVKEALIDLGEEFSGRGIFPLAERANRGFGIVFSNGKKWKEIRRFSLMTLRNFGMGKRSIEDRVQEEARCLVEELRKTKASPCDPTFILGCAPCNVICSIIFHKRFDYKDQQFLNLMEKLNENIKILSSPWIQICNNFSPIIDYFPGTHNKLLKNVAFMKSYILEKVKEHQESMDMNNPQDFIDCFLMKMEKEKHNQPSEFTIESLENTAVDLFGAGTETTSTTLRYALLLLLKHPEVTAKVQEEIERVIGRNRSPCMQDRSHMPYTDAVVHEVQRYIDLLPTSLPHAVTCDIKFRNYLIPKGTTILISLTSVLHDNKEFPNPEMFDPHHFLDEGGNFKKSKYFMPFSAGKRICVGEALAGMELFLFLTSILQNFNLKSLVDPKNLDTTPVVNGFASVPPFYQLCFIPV

Cytochrome P450 1A2 = biological target: T5, Cytochrome P450 1A2 (Homo sapiens, UniProt P05177); experiment: Inhibition of CYP1A2 (unknown origin); assay type: ADME
T5 sequence (P05177 whole entry): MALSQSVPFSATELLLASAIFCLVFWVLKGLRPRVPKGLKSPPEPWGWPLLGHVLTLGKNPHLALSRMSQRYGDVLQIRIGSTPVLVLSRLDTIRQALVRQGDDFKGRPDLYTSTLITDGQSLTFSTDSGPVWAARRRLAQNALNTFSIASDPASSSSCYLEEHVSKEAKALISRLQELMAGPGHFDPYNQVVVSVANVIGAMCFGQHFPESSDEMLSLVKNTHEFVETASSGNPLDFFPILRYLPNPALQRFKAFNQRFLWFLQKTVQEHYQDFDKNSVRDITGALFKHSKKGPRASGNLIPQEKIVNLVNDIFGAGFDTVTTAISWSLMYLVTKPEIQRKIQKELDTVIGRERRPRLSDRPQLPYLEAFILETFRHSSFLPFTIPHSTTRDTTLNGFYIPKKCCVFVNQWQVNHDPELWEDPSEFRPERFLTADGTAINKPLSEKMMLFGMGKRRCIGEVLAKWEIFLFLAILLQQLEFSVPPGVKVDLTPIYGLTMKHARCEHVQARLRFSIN

[16] = biological target: T6, Prostaglandin E2 receptor EP1 subtype (Homo sapiens, UniProt P34995); experiment: Antagonist activity at human EP1 receptor
T6 sequence (P34995 whole entry): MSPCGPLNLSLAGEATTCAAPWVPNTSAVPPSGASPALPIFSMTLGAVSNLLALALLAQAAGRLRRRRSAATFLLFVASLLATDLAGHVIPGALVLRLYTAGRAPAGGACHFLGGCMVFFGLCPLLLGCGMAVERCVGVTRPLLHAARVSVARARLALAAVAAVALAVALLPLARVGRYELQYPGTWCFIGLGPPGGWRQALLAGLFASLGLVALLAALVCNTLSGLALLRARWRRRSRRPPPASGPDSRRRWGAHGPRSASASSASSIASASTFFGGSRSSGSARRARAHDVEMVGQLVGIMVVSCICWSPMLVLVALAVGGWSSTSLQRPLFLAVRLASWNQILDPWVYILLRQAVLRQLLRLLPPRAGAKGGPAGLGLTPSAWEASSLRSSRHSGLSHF

Cytochrome P450 3A4 = Cytochrome P450 3A4 (Homo sapiens, UniProt P08684); experiment: Inhibition of CYP3A4 (unknown origin); assay type: ADME
Cytochrome P450 3A4, sequence (P08684 whole entry): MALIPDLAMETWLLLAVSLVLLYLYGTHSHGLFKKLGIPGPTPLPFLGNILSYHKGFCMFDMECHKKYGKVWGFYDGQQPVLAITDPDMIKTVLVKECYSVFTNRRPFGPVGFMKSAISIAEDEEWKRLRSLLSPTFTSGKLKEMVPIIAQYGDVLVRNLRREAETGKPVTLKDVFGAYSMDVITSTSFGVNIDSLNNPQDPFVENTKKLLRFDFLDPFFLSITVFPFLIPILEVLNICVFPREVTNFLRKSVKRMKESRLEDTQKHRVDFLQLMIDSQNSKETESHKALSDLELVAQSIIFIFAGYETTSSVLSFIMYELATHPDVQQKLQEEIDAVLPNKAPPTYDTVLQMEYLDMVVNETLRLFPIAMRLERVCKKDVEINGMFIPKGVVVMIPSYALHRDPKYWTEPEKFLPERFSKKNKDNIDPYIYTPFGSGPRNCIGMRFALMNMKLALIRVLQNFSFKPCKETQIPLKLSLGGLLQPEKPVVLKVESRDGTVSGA

- clearance [1]: 59.6 mL/min/kg
- bioavailability [2]: 3%
- IC50 [3]: 501 nM
- Cmax [4]: 42.3 ng/mL
- Ki [5]: 52.3 nM
- IC50 [7]: 3.08 nM
- metabolised at 0.5 h [8]: < 1%
- Tmax [9]: 15 min
Structure (SMILES): Cc1cc(C(=O)O)cc(C)c1NC(=O)c1cc(-c2cccc(CO)c2)nc2ccccc12
- Ratio [6]: 0.2

- clearance [1]: 23.8 mL/min/kg
- Ratio IC50 [10]: > 250
- bioavailability [2]: 6%
- IC50 [3]: 6.2 nM
- Cmax [4]: 85.7 ng/mL
- Ki [5]: 1.98 nM
- IC50 [7]: 2.42 nM
- metabolised at 0.5 h [8]: < 1%
- Tmax [9]: 15 min
Structure (SMILES): Cc1ccc(C(=O)O)c(C)c1NC(=O)c1cc(-c2cccc(CO)c2)cc2ccccc12
- Ratio [6]: 33

- solubility [11]: 977 µg/mL (≈ 1990 µM)
- IC50 [3]: 1520 nM
- metabolised [12]: 2%
- metabolised [13]: 5%
Structure (SMILES): CCc1nc2c(C)nc(C)cc2n1-c1ccc(CCNC(=O)NS(=O)(=O)c2ccc(C)cc2)cc1 [GRAPIPRANT]

- Ratio IC50 [10]: > 5
- IC50 [3]: 312 nM
- Ki [5]: 17 nM
- IC50 [7]: 5.2 nM
Structure (SMILES): Cc1ccc(C(=O)O)c(C)c1NC(=O)c1cc(-c2cccc(CO)c2)nc2ccccc12

- solubility [11]: < 1 µg/mL
- IC50 [3]: > 30000 nM
- Ki [5]: 512 nM
- metabolised [12]: 71%
- IC50 [7]: 128 nM
- metabolised [13]: 64%
Structure (SMILES): Cc1cccc(C)c1NC(=O)c1cc(-c2ccccc2)nc2ccccc12

- IC50 [3]: 623 nM
- Ki [5]: 8.04 nM
- IC50 [7]: 3.48 nM
Structure (SMILES): Cc1cc(C(=O)O)cc(C)c1NC(=O)c1cc(-c2ccccc2)cc2ccccc12

- IC50 [3]: 136 nM
- Ki [5]: 3.54 nM
- IC50 [7]: 1.11 nM
Structure (SMILES): Cc1cc(C(=O)O)cc(C)c1NC(=O)c1cc(-c2cccc(CO)c2)cc2ccccc12

- IC50 [3]: 1980 nM
- Ki [5]: 39.2 nM
- IC50 [7]: 11.2 nM
Structure (SMILES): Cc1cc(C(=O)O)cc(C)c1NC(=O)c1cc(-c2ccccc2)nc2ccccc12

- IC50 (Cytochrome P450 2B6): > 10000 nM
- IC50 [14]: 3700 nM
- Ki [14]: 2800 nM
- IC50 (Cytochrome P450 2D6): > 10000 nM
- clearance [1]: 1.9 mL/min/kg
- IC50 (Cytochrome P450 2C19): > 10000 nM
- IC50 (Cytochrome P450 2C8): > 10000 nM
- IC50 [15]: > 25000 nM
- Ki [15]: > 17500 nM
- IC50 (Cytochrome P450 2C9): > 10000 nM
- IC50 (Cytochrome P450 1A2): > 10000 nM
- bioavailability [2]: 100%
- IC50 [3]: 243 nM
- IC50 [16]: > 25000 nM
- Ki [16]: > 19500 nM
- Cmax [4]: 10900 ng/mL
- Ki [5]: 3.49 nM
- IC50 [7]: 3.62 nM
- IC50 (Cytochrome P450 3A4): > 10000 nM
- metabolised at 0.5 h [8]: 7%
- Tmax [9]: 60 min
Structure (SMILES): Cc1ccc(C(=O)O)c(C)c1NC(=O)c1cc(-c2cccc(Cl)c2)cc2ccccc12
- Ratio [6]: 104

- IC50 [3]: > 30000 nM
- Ki [5]: > 19200 nM
- IC50 [7]: > 25000 nM
Structure (SMILES): Cc1cccc(C)c1NC(=O)c1cc(-c2ccc(C(=O)O)cc2)nc2ccccc12

- IC50 [3]: 577 nM
- Ki [5]: 6.72 nM
- IC50 [7]: 5.65 nM
Structure (SMILES): Cc1ccc(C(=O)O)c(C)c1NC(=O)c1cc(-c2ccccc2)cc2ccccc12

— ChEMBL document CHEMBL3739413, “Discovery of substituted-2,4-dimethyl-(naphthalene-4-carbonyl)amino-benzoic acid as potent and selective EP4 antagonists” (Bioorg Med Chem Lett, 2016)
